High-throughput results as filed in PubChem.
An excerpt weighted towards active compounds, which were near 3.7% of everything screened.
SR-BI DiI inh: inhibitors of mouse SR-BI mediated HDL lipid uptake; Q61009; ldlA[mSR-BI] CHO cells, DiI-HDL uptake fluorescence, 3 h; inhibition, % at 12.5 µM; 0.96% of 320,000 active; AID 488896;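 active = mean replicate inhibition of at least 70% and a set share of replicates each scoring 70 or more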;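 also: 0% = median of neutral control wells and 100% = median of positive control wells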
SR-BI uptake up: SR-BI HDL lipid transfer activation. CHO ldlA[mSR-BI] cells, DiI-HDL uptake fluorescence, 3 h; 100 = double the neutral-control signal. activation, % at 12.5 µM. 0.096% of 320,000 active;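 active = mean replicate activation of at least 60% and every replicate at or above 60%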;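 also: 0% = median plate neutral-control signal and 100% = twice that signal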
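Material: SR-BI-overexpressing, LDLR-lacking CHO cells | Dosing: Single compound concentration, delivered by pin transfer | Probe or stimulus: Labelled HDL, 10 µg/mL | Signal: Bottom-read cell fluorescence after medium removal, ex 550/em 595 nm | Schedule: 3 h, 37 °C | Evaluation: HDL uptake via cellular fluorescence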
JMJD2C inh: blocks human GASC-1 demethylase activity. AID 2099. Q9H3R0. 0.069% of 330,000 active. GST-JMJD2C(1-420) H3K9me3 demethylation, DELFIA europium. inhibition, % at 2.35 µM;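 active = more than half of a compound's replicate wells show inhibition beyond 50%, single wells judged on their own value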;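 also: signal counts dimethyl H3K9 product captured on neutravidin plate; 0% = median of DMSO wells and 100% = 0.3 times that DMSO median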
FXN GAA850 act: frataxin GAA850 promoter activation. 0.56% of 360,000 active. HEK293 lucGAA850 FXN promoter luciferase reporter, 24 h; percent of 10 µM SAHA response. activation, % at 6 µM. AID 540364;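 active = activation above the average of all compounds screened plus 3 SD, cutoff fixed separately per campaign, cut at about 7.5% in these data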;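 also: 0% = DMSO wells and 100% = 10 µM SAHA wells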
AHR act: activators of human aryl hydrocarbon receptor. P35869. activation, % at 5 µM. AHR-responsive luciferase reporter cells, luminescence. AID 2796. 2.5% of 320,000 active; in the data active = activation above about 47%;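 also: 0% = vehicle wells and 100% = reference agonist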
Starred values were filed as active, the others as inactive.

`Nc1nc2c(-c3ccc(Br)cc3)nnn2c2ccccc12` gave SR-BI DiI inh 10.5, SR-BI uptake up -10.5, JMJD2C inh 0.0, FXN GAA850 act 5.6 and AHR act 54.5*.
`COc1ccc([N+](=O)[O-])cc1NC(=S)NC(NC(=O)C(c1ccccc1)c1ccccc1)C(Cl)(Cl)Cl` (configuration not stated) gave SR-BI DiI inh 87.0*, SR-BI uptake up -87.0, JMJD2C inh -11.4, FXN GAA850 act -6.3 and AHR act 2.7.
`CCN1CCN(C(=O)C2CCN(c3nnc(-n4c(C)ccc4C)s3)CC2)CC1` gave SR-BI DiI inh 1.8, SR-BI uptake up -1.8, JMJD2C inh -6.3, FXN GAA850 act 2.1 and AHR act -0.2.
For O=C(NCCCN1CCOCC1)C(=O)N/N=C/c1cccc2ccccc12 the results were SR-BI DiI inh 7.3, SR-BI uptake up -7.3, JMJD2C inh -18.1, FXN GAA850 act -1.2 and AHR act 17.8.
`Cc1ccc(N(C(=O)c2snc(C(N)=O)c2N)C(C(=O)NCC2CCCO2)c2ccc(C)o2)c(C)c1` (configuration not stated) gave JMJD2C inh 2.4, FXN GAA850 act 0.4 and AHR act 6.4.
For Cc1ccc(C(=O)Nn2cnc3scc(-c4cccs4)c3c2=O)c(O)c1 the results were SR-BI DiI inh 2.2, SR-BI uptake up -2.2, JMJD2C inh -4.3, FXN GAA850 act -1.1 and AHR act 60.2*.
For O=C(CCC1CCCN(C(=O)CC2=CCCCC2)C1)N1CCN(c2ccccn2)CC1 (configuration not stated) the results were SR-BI DiI inh -5.9, SR-BI uptake up 5.9, JMJD2C inh -2.0, FXN GAA850 act -0.1 and AHR act 0.4.
`C[C@@H]1CN([C@H](C)CO)C(=O)CCCn2cc(nn2)CO[C@H]1CN(C)S(=O)(=O)c1ccc(C#N)cc1` gave FXN GAA850 act -0.4.
Screening O=C(Nc1ccc(C(=O)N2CCOCC2)cc1)c1cc(-c2cccnc2)nc2ccc(Cl)cc12 returned SR-BI DiI inh 79.0*, SR-BI uptake up -79.0, JMJD2C inh -8.4, FXN GAA850 act 0.4 and AHR act 5.2.
For O=C(NCC1CCCO1)c1ccc[nH]1 (configuration not stated) the results were SR-BI DiI inh -12.1, SR-BI uptake up 12.1, JMJD2C inh 17.3, FXN GAA850 act 0.5 and AHR act 0.0.
CCO/N=C/c1ccc(OC)c(Oc2nc(OC)cc(OC)n2)c1 was read as SR-BI DiI inh 2.2, SR-BI uptake up -2.2, JMJD2C inh 7.3, FXN GAA850 act 2.2 and AHR act 21.1.
`Nc1cccc2c1C(=O)N(c1ccccc1)C2=O` gave SR-BI DiI inh 4.3, SR-BI uptake up -4.3, JMJD2C inh 14.5, FXN GAA850 act -0.1 and AHR act 49.3*.
`CCc1ccc2[nH]c(O)c(N=Nc3nc(-c4ccccc4)cs3)c2c1` gave SR-BI DiI inh -9.6, SR-BI uptake up 9.6, JMJD2C inh -20.0, FXN GAA850 act 0.9 and AHR act 62.7*.
For Cc1nnc(NC(=O)CSc2ccc3nnc(-c4cccnc4)n3n2)s1 the results were JMJD2C inh -16.1 and AHR act 3.6.
Cc1ccn2cc(-c3cccc(NC(=O)C(C)C)c3)nc2c1 was read as SR-BI DiI inh 14.2, SR-BI uptake up -14.2, JMJD2C inh -4.4, FXN GAA850 act 3.9 and AHR act 6.5.
For CC1CCCCC1NC(=O)CCCn1c(=S)[nH]c2ccsc2c1=O (configuration not stated) the results were SR-BI DiI inh -6.0, SR-BI uptake up 6.0, JMJD2C inh 4.8, FXN GAA850 act 2.9 and AHR act 0.1.
O=c1[nH]c(=S)[nH]cc1Oc1ccc(Cl)cc1 was read as SR-BI DiI inh -19.8, SR-BI uptake up 19.8 and FXN GAA850 act -0.7.
COc1ccc(NC(=O)[C@@H]2[C@@H]3C(=O)N(C4CCCCC4)C(=O)[C@@H]3C3c4ccccc4C=CN32)cc1 (some centres not stated) was read as JMJD2C inh 10.9, FXN GAA850 act -0.6 and AHR act 90.4*.
Screening c1ccc(-c2cc3ccccc3cn2)cc1 returned SR-BI DiI inh 10.0, SR-BI uptake up -10.0, JMJD2C inh 3.7, FXN GAA850 act 3.3 and AHR act 37.0.
For COC(=O)Nc1ccc2c(c1)Nc1ccccc1CC2 the results were SR-BI DiI inh 17.2, SR-BI uptake up -17.2, JMJD2C inh -1.0, FXN GAA850 act 1.5 and AHR act 3.4.
For CCCNC(=O)c1onc(CSc2ccc(F)cc2)c1C(=O)NCC1CC1 the results were SR-BI DiI inh -30.7, SR-BI uptake up 30.7, JMJD2C inh -0.9, FXN GAA850 act 2.7 and AHR act -0.7.
CC(=O)c1c(C)[nH]c(C(=O)OCC(=O)Nc2cc(C(F)(F)F)ccc2N2CCOCC2)c1C was read as SR-BI DiI inh 72.2*, SR-BI uptake up -72.2, JMJD2C inh -8.2, FXN GAA850 act 1.6 and AHR act 2.2.
Screening O=C1c2ccccc2S(=O)(=O)N1CC1CC(c2ccc(Cl)cc2)=NO1 (configuration not stated) returned SR-BI DiI inh 2.5, SR-BI uptake up -2.5, JMJD2C inh 5.4, FXN GAA850 act 2.8 and AHR act 48.9*.
For CCCCN(C(=O)CC1OC(=O)c2ccccc21)c1c(N)n(CCCC)c(=O)[nH]c1=O (configuration not stated) the results were SR-BI DiI inh -33.9, SR-BI uptake up 33.9, JMJD2C inh -9.5, FXN GAA850 act 0.8 and AHR act 2.6.
Screening CCc1nnc(NC(=O)c2cc(-c3ccccn3)nc3ccc(Br)cc23)s1 returned SR-BI DiI inh -23.0, SR-BI uptake up 23.0, JMJD2C inh -4.7, FXN GAA850 act -0.7 and AHR act 49.5*.
For Cn1nc(C(F)(F)F)c2cc(C(=O)Nc3ccc(C(F)(F)F)cc3)sc21 the results were SR-BI DiI inh 84.1*, SR-BI uptake up -84.1, JMJD2C inh -18.9, FXN GAA850 act 0.9 and AHR act -5.1.
Screening CC(=O)Oc1ccc(C(=O)Nc2ccc(C3(C#N)CCCC3)cc2)cc1 returned SR-BI DiI inh 43.7, SR-BI uptake up -43.7, JMJD2C inh 2.9, FXN GAA850 act 3.1 and AHR act 59.8*.
CCn1c(C(=O)NCc2cccnc2)cc2sc(Cl)cc21 was read as SR-BI DiI inh -418.3, SR-BI uptake up 418.3*, JMJD2C inh -5.1, FXN GAA850 act 3.2 and AHR act 34.1.
`O=C(Nc1ccc(-c2ccc3nncn3n2)cc1)C1CCCC1` gave SR-BI DiI inh 13.8, SR-BI uptake up -13.8, JMJD2C inh -6.7, FXN GAA850 act 2.8 and AHR act -0.6.
For CC1CCCN(C(=O)C(=O)Nc2ccc3nc4n(c(=O)c3c2)CCCCC4)C1 (configuration not stated) the results were SR-BI DiI inh 5.4, SR-BI uptake up -5.4, JMJD2C inh -7.5, FXN GAA850 act -1.7 and AHR act 5.3.
